According to ChEMBL document CHEMBL1125797, “Synthesis, characterization and myocardial uptake of cationic bis(arene)technetium(I) complexes” (J Med Chem, 1991):

What was measured:
Rattus norvegicus [1] = assay: Biodistribution of compound in rat lungs at 45 min after intravenous administration; type: ADME, organism-based, Lung; settings: in vivo, 0.75 h
Outline: (§1)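 Rats received the 99mTc complex in normal saline (~12.5 μCi/mL) by lateral tail vein injection at ~25 μCi/kg and were killed by cervical dislocation at the stated time. Tissues were washed with saline, blotted, weighed and γ-counted to give percent injected dose/g. Time-course values are averages of male and female rats.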

Rattus norvegicus [2] = assay: Biodistribution of compound in rat gonads at 90 min after intravenous administration; type: ADME, organism-based, Gonad; settings: in vivo, 1.5 h
Outline: (§2)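 Time course in Sprague-Dawley rats after lateral tail-vein injection of the 99mTc complex in normal saline (~12.5 μCi/mL) at ~25 μCi/kg. Tissues were sampled at the stated times, washed with saline, blotted, weighed and γ-counted to give percent injected dose per g. Values are averages of male and female rats.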

Rattus norvegicus [3] = assay: Biodistribution of compound in rat bone marrow at 360 min after intravenous administration; type: ADME, organism-based; settings: in vivo, 6 h; outline: as §2
Rattus norvegicus [4] = assay: Biodistribution of compound in rat eye at 1440 min after intravenous administration; type: ADME, organism-based; settings: in vivo, 24 h; outline: as §2
Rattus norvegicus [5] = assay: Biodistribution of compound in rat muscle at 1440 min after intravenous administration; type: ADME, organism-based, Muscle tissue; settings: in vivo, 24 h; outline: as §1
[6] = Biodistribution of compound in rat muscle after 5 min of administration; type: ADME, organism-based, Muscle tissue; settings: in vivo; outline: as §1
Rattus norvegicus [7] = assay: Biodistribution of compound in rat feces at 360 min after intravenous administration; type: ADME, organism-based; settings: in vivo, 6 h
Rattus norvegicus [8] = assay: Biodistribution of compound in rat blood at 360 min after intravenous administration; type: ADME, organism-based; settings: in vivo, 6 h; outline: as §2
Rattus norvegicus [9] = assay: Biodistribution of compound in rat bone at 1440 min after intravenous administration; type: ADME, organism-based, Bone element; settings: in vivo, 24 h; outline: as §2
Rattus norvegicus [10] = assay: Biodistribution of compound in rat brain after 5 min of administration; type: ADME, organism-based; settings: in vivo
Rattus norvegicus [11] = assay: Biodistribution of compound in rat bone marrow at 5 min after intravenous administration; type: ADME, organism-based; settings: in vivo; outline: as §2
Rattus norvegicus [12] = assay: Biodistribution of compound in rat heart at 90 min after intravenous administration; type: ADME, organism-based; settings: in vivo, 1.5 h; outline: as §2
Rattus norvegicus [13] = assay: Biodistribution of compound in rat eye at 90 min after intravenous administration; type: ADME, organism-based; settings: in vivo, 1.5 h; outline: as §2
Rattus norvegicus [14] = assay: Biodistribution of compound in rat gonads at 5 min after intravenous administration; type: ADME, organism-based, Gonad; settings: in vivo; outline: as §2
Rattus norvegicus [15] = assay: Biodistribution of compound in rat bone marrow at 1440 min after intravenous administration; type: ADME, organism-based; settings: in vivo, 24 h; outline: as §2
Rattus norvegicus [16] = assay: Biodistribution of compound in rat blood at 45 min after intravenous administration; type: ADME, organism-based; settings: in vivo, 0.75 h; outline: as §2
Rattus norvegicus [17] = assay: Biodistribution of compound in rat bone at 360 min after intravenous administration; type: ADME, organism-based, Bone element; settings: in vivo, 6 h; outline: as §2
Rattus norvegicus [18] = assay: Biodistribution of compound in rat liver at 45 min after intravenous administration; type: ADME, organism-based; settings: in vivo, 0.75 h; outline: as §1
Rattus norvegicus [19] = assay: Biodistribution of compound in rat kidney at 90 min after intravenous administration; type: ADME, organism-based; settings: in vivo, 1.5 h; outline: as §2
Rattus norvegicus [20] = assay: Biodistribution of compound in rat muscle at 360 min after intravenous administration; type: ADME, organism-based, Muscle tissue; settings: in vivo, 6 h; outline: as §1
Rattus norvegicus [21] = assay: Biodistribution of compound in rat gonads at 180 min after intravenous administration; type: ADME, organism-based, Gonad; settings: in vivo, 3 h; outline: as §2
Rattus norvegicus [22] = assay: Biodistribution of compound in rat kidney at 5 min after intravenous administration; type: ADME, organism-based; settings: in vivo; outline: as §2
Rattus norvegicus [23] = assay: Biodistribution of compound in rat lungs at 180 min after intravenous administration; type: ADME, organism-based, Lung; settings: in vivo, 3 h; outline: as §1
Rattus norvegicus [24] = assay: Biodistribution of compound in rat blood after 5 min of administration; type: ADME, organism-based; settings: in vivo
Outline: (§3)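 Female Sprague-Dawley rats (150–200 g) received the 99mTc complex in normal saline (~12.5 μCi/mL) via a lateral tail vein at ~25 μCi/kg. They were killed by cervical dislocation 5 min after injection. Tissues were washed with saline, blotted, weighed and γ-counted, and the read-out was percent injected dose per g tissue.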

Rattus norvegicus [25] = assay: Biodistribution of compound in rat blood at 180 min after intravenous administration; type: ADME, organism-based; settings: in vivo, 3 h; outline: as §2
Rattus norvegicus [26] = assay: Biodistribution of compound in rat eye at 5 min after intravenous administration; type: ADME, organism-based; settings: in vivo; outline: as §2
Rattus norvegicus [27] = assay: Biodistribution of compound in rat eye at 45 min after intravenous administration; type: ADME, organism-based; settings: in vivo, 0.75 h; outline: as §2
Rattus norvegicus [28] = assay: Biodistribution of compound in rat heart after 5 min of administration; type: ADME, organism-based; settings: in vivo; outline: as §3
Rattus norvegicus [29] = assay: Biodistribution of compound in rat bone marrow at 180 min after intravenous administration; type: ADME, organism-based; settings: in vivo, 3 h; outline: as §2
Rattus norvegicus [30] = assay: Biodistribution of compound in rat kidney at 1440 min after intravenous administration; type: ADME, organism-based; settings: in vivo, 24 h; outline: as §2
Rattus norvegicus [31] = assay: Biodistribution of compound in rat lungs at 90 min after intravenous administration; type: ADME, organism-based, Lung; settings: in vivo, 1.5 h; outline: as §1
Rattus norvegicus [32] = assay: Biodistribution of compound in rat lungs at 360 min after intravenous administration; type: ADME, organism-based, Lung; settings: in vivo, 6 h; outline: as §1
Rattus norvegicus [33] = assay: Biodistribution of compound in rat liver at 90 min after intravenous administration; type: ADME, organism-based; settings: in vivo, 1.5 h; outline: as §1
Rattus norvegicus [34] = assay: Biodistribution of compound in rat gonads at 360 min after intravenous administration; type: ADME, organism-based, Gonad; settings: in vivo, 6 h; outline: as §2
Rattus norvegicus [35] = assay: Biodistribution of compound in rat heart at 1440 min after intravenous administration; type: ADME, organism-based; settings: in vivo, 24 h; outline: as §2
Rattus norvegicus [36] = assay: Biodistribution of compound in rat lungs at 5 min after intravenous administration; type: ADME, organism-based, Lung; settings: in vivo; outline: as §1

Bis(1,3,5-trimethylbenzene)technetium
Dose/g (Rattus norvegicus [1]): 0.86 % dose/organ | Dose/g (Rattus norvegicus [2]): 0.067 % dose | Dose/g (Rattus norvegicus [3]): 0.09 % dose/organ | Dose/g (Rattus norvegicus [4]): 0.01 % dose/organ | Dose/g (Rattus norvegicus [5]): 25 % dose/organ | Dose/g [6]: 0.35% | Dose/g (Rattus norvegicus [7]): 0.4 % dose | Dose/ml (Rattus norvegicus [8]): 0.52 % dose | Dose/g (Rattus norvegicus [9]): 0.8 % dose/organ | Dose/g (Rattus norvegicus [10]): 0.1% | Dose/g (Rattus norvegicus [11]): 0.37 % dose/organ | Dose/g (Rattus norvegicus [12]): 1.17 % dose | Dose/g (Rattus norvegicus [13]): 0.044 % dose | Dose/g (Rattus norvegicus [14]): 0.1 % dose | Dose/g (Rattus norvegicus [15]): 0.02 % dose/organ | Dose/ml (Rattus norvegicus [16]): 1.24 % dose | Dose/g (Rattus norvegicus [17]): 1.3 % dose | Dose/g (Rattus norvegicus [18]): 3.1 % dose | Dose/g (Rattus norvegicus [19]): 2 % dose/organ | Dose/g (Rattus norvegicus [20]): 29 % dose/organ | Dose/g (Rattus norvegicus [21]): 0.055 % dose | Dose/g (Rattus norvegicus [22]): 13.6 % dose | Dose/g (Rattus norvegicus [23]): 0.48 % dose/organ | Dose/g (Rattus norvegicus [24]): 0.096% | Dose/ml (Rattus norvegicus [25]): 0.67 % dose | Dose/g (Rattus norvegicus [26]): 0.041 % dose | Dose/g (Rattus norvegicus [27]): 0.028 % dose | Dose/g (Rattus norvegicus [28]): 1.9% | Dose/g (Rattus norvegicus [29]): 0.13 % dose/organ | Dose/g (Rattus norvegicus [30]): 0.4 % dose | Dose/g (Rattus norvegicus [31]): 0.6 % dose/organ | Dose/g (Rattus norvegicus [32]): 0.34 % dose/organ | Dose/g (Rattus norvegicus [33]): 3.6 % dose/organ | Dose/g (Rattus norvegicus [34]): 0.05 % dose | Dose/g (Rattus norvegicus [35]): 0.77 % dose | Dose/g (Rattus norvegicus [36]): 1.15 % dose/organ
